# Compounds with a hit are over-represented: about 2% of the library has one in this group of screens.
# NR2E3 ag-1 = inhibitors of NR2E3-RetCOR corepressor binding, primary screen, NR2E3 agonist project, biochemical, TR-FRET, GST-NR2E3, biotin-RetCOR; Photoreceptor-specific nuclear receptor (Homo sapiens), Q9Y5X4; 1536-well; inhibition of corepressor binding, % at 4.78 µM; hit rate 0.12% among 320,000; AID 2300, 2010;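 active means percent inhibition above the cutoff of mean plus 3 SD of all tested compounds, set per screening campaign, cut at about 20% in these data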;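 further: 0% = DMSO wells and 100% = biotin wells as full block of FRET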
# Target sequence (Q9Y5X4 whole entry, looked up): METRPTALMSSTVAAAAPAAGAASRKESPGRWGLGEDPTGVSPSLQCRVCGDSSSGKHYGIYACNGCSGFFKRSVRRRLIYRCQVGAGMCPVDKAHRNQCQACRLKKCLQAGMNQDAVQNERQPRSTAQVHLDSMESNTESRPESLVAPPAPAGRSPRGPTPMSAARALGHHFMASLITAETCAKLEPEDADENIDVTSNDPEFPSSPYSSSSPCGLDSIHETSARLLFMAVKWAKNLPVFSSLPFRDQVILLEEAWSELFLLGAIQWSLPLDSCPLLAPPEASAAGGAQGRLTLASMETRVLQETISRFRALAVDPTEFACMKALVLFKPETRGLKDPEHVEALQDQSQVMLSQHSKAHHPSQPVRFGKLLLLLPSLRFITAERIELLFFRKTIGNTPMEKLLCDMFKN
#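 Assay system: NR2E3–RetCOR corepressor complex. Quantity: 1.35 nM GST-NR2E3. Buffer or medium: pH 7.5 Tris-based buffer. Reagent: biotinylated RetCOR corepressor at 7 nM final. Schedule: 5 h at 4 °C. Detection: TR-FRET, emission read at 617 and 671 nm. Replicates: one well per compound, singlicate testing.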
# NR2E3 ag-2 = NR2E3 agonists in two-hybrid cells, primary screen, cell-based, luminescence, CHO-S, Gal4-NCOR/VP16-NR2E3; Photoreceptor-specific nuclear receptor (Homo sapiens), Q9Y5X4; luciferase; inhibition of corepressor binding, % at 3.98 µM; hit rate 0.35% among 360,000; AID 602229, 2012;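 active means inhibition above the mean of all tested compounds plus 3 SD, cut at about 70% in these data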;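 further: 0% = DMSO with NR2E3 transfected cells and 100% = cells lacking NR2E3 construct; higher means lower luciferase signal from less NR2E3 corepressor binding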
# HIF activator = HIF pathway transcriptional activators, primary screen, cell-based, U2OS HRE-luciferase, luminescence. U2OS HRE-luciferase reporter; normalized: DMSO 0%, desferrioxamine 100%. activation, % at 7.5 µM (by protocol). hit rate 0.32% among 300,000. AID 1910, 2009;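 active means mean activation of at least 10% of the iron chelator positive control signal, with at least half of replicates also reaching 10%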
# TROY signal inh = inhibitors of TROY-driven NF-kB signaling, primary screen, Q293 LMP1-TROYcd cells, NF-kB luciferase, uHTS. inhibition, % at 10 µM. Q293 LMP1-TROYcd NF-kB luciferase reporter, 4 h. hit rate 0.98% among 360,000;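 active means compounds whose plate-normalised and pattern-corrected inhibition of the luciferase reporter signal at the single screening dose is 50% or more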
# EBV LMP1 NFkB = EBV LMP1-driven NF-kappaB luciferase reporter inhibitors, primary screen, cell-based, luminescence, single point | LMP1-induced NF-kappaB luciferase reporter cells | inhibition, % at 12.5 µM | hit rate 0.69% among 350,000 | AID 504558, 2011; in the data active means inhibition above about 41%;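 further: 0% = neutral control wells and 100% = reference inhibitor control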
# The depositor's hits bear a star; ? = inconclusive; / = not tested or not shown.
SMILES,NR2E3 ag-1,NR2E3 ag-2,HIF activator,TROY signal inh,EBV LMP1 NFkB
OCCN(CCO)CC(O)COc1ccc(C23CC4CC(CC(C4)C2)C3)cc1 (stereo not drawn),3.4,21.1,-6.4,46.8,42.5*
CC(C)C[C@@H]1CN(CCCC[C@H]2CNC(=O)C(=O)N2CCC2CCCCC2)C(=O)C(=O)N1Cc1ccccc1,/,-27.7,/,9.6,/
COc1ccc(C(=O)Nc2ccc(Cl)c(S(=O)(=O)Nc3ccccc3OC)c2)cc1,-1.2,-5.5,1.1,52.7*,13.4
COc1ccccc1NS(=O)(=O)c1cc(NC(=O)c2ccc(Cl)nc2)ccc1Cl,-2.4,-22.7,0.0,71.5*,32.7
COc1cccc(-c2nc(NCc3ccccc3)c3ccccc3n2)c1O,0.5,-18.6,-0.9,29.6,?
Oc1ccc(CN2CCc3ccccc3C2)c2cccnc12,1.6,-9.4,158.8*,-17.8,82.2*
O=C(C1=NN[C@@H]2C(=O)N(c3cccc(C(F)(F)F)c3)C(=O)[C@H]12)C(c1ccccc1)c1ccccc1,0.0,-6.9,57.4*,25.2,3.5
O=C(Cc1ccccc1Cl)Nc1cccc(S(=O)(=O)N2CCOCC2)c1,0.3,-3.1,-0.3,80.5*,-3.5
O=C(NCc1ccccc1)C(=O)c1cn(CC(=O)N2CCOCC2)c2ccccc12,1.1,-28.3,196.9*,-20.8,-7.6
CCc1cc(-c2cnnn2Cc2ccc3ccccc3c2)ccc1-c1cn(CC(C)C)nn1,/,-36.8,/,16.1,-20.1
O=C(NCN1CCN(c2ccccc2F)CC1)c1ccccc1,-2.6,-6.9,-0.4,-13.7,-9.8
COc1c(OC(C)=O)ccc(/C=C/c2ccc3cccc(OCc4ccccc4)c3n2)c1[N+](=O)[O-],1.9,-119.4,4.0,12.3,-37.8
Cc1ccc(-n2nc(C(=O)NCc3ccc(C)o3)c3c4ccccc4n(C)c3c2=O)cc1,3.1,-13.7,-0.6,-1.8,48.8*
COc1ccc(OC)c(-c2nnc3n2N=C(c2ccc(OC)c(OC)c2)CS3)c1,/,32.8,/,33.9,14.4
O=S(=O)(c1ccc(NC(=S)Nc2ccccc2)cc1)N1CCOCC1,-2.2,18.3,0.6,-20.9,5.9
Cc1ccc([C@@]2(OC(=O)c3ccccc3)C(=O)N(C(=O)OC(C)(C)C)c3ccccc32)cc1,/,5.8,/,14.2,/
O=C(c1ccc(OC2CCN(CCc3ccccc3)CC2)cc1)N1CCCC1,2.4,8.6,-0.3,4.2,8.5
COc1ccc(CN(C)CC(=O)Nc2ccc(SC(F)F)cc2)cc1OC,-1.6,16.0,57.4*,18.4,5.9
O=C(CN1c2ccccc2Sc2ccccc21)NNC(=O)Nc1ccc(Cl)c(Cl)c1,1.2,-5.5,0.1,59.3*,-3.0
COc1ccc(C2=Nn3c(nnc3-c3ccccc3F)SC2)cc1OC1CCOC1 (stereo not drawn),/,-42.6,/,30.6,7.2
Cc1ccc2nc(N(CCCN(C)C)C(=O)c3sc4ccccc4c3Cl)sc2c1,3.9,-8.0,-0.3,50.4*,6.8
CC(NC(=O)c1ccc(F)cc1)c1ccc2c(c1)CCCC2 (stereo not drawn),-0.5,15.8,-0.6,52.8*,0.9
COCCNC(=O)C1(C)CCN(C(=O)c2ccc3sccc3c2)C1 (stereo not drawn),/,8.7,/,-5.1,/
CCN1/C(=C/c2cc[n+](CCCS(=O)(=O)[O-])c3ccccc23)Sc2ccccc21,-3.8,-29.3,-0.7,7.7,9.6
Cc1ccc(CNC(=O)C2CCN(S(=O)(=O)c3c(C)noc3/C=C/c3ccco3)CC2)cc1,-0.1,13.5,-0.3,15.0,83.1*
SMILES,NR2E3 ag-1,NR2E3 ag-2,HIF activator,TROY signal inh,EBV LMP1 NFkB
COc1ccc(-n2c(COc3cccc4ccccc34)nnc2SCC(=O)NCc2ccco2)cc1,-0.5,19.6,0.0,-15.4,-6.1
COc1ccccc1C(NC(C)=O)c1cc(Cl)c2cccnc2c1O (stereo not drawn),-1.3,14.2,0.4,-8.4,31.2
CC1CCCC(C)N1CCCNC(=O)c1csc2c1CCCCC2 (stereo not drawn),-0.3,-22.2,-0.3,-3.0,0.9
CCc1cc(=O)n2[nH]c(C)c(-c3ccccc3OC)c2n1,1.3,4.7,0.0,-10.8,31.7
COc1ccc(CCN2C(=O)CCC2(C)c2nnnn2-c2ccc3c(c2)OCCO3)cc1OC (stereo not drawn),/,-10.1,/,14.1,/
CC1(Cc2ccc(Cl)cc2)C(=O)Nc2ccc(-c3cccnc3)cc21 (stereo not drawn),/,-9.7,/,53.4*,/
COC(=O)C1CCN(C(=O)COC(=O)c2n[nH]c3ccccc23)CC1,2.0,-45.7,0.2,-25.6,-3.9
COc1cccc2c1C(=O)c1c(O)c3c(c(O)c1C2=O)C[C@@](O)(C(=O)CO)C[C@@H]3O[C@H]1C[C@H](N)[C@@H](O)[C@H](C)O1,-1.9,-28.1,-3.2,-3.3,75.6*
COc1ccc(C2=Nn3c(nnc3-c3ccccc3F)SC2)cc1OC1CCCC1,/,-80.2,/,40.8,54.5*
CCOC(=O)/C(=C\c1ccc(N2CCC(c3ccccc3)=N2)cc1)C(C)=O,/,-66.1,/,41.5,87.6*
CCN1/C(=C/C=C/c2sc3ccccc3[n+]2CC)Sc2ccccc21,1.0,19.9,-1.4,53.3*,50.2*
CCN(C[C@H]1N[C@@](Cc2ccccc2)(C(=O)OC)[C@H]2C(=O)N(Cc3ccccc3)C(=O)[C@@H]12)C(=O)Nc1ccc(C)cc1,/,-17.9,/,-32.4,-9.7
O=C(Nc1ccc(S(=O)(=O)Nc2cnc3ccccc3n2)cc1)c1cc(F)c(F)cc1Cl,3.5,-5.0,-0.6,-0.2,-3.8
Cc1cc(C)c(O)c(-c2cc(C(=O)Nc3ccc(S(=O)(=O)N4CCOCC4)cc3)[nH]n2)c1,0.1,20.2,-0.6,69.8*,6.5
N#CC1=C(N)NC(SCc2ccc(Br)cc2)=C(C#N)C12CCCCC2,0.7,-4.0,-0.4,54.0*,3.6
O=C(NC1CC2CCCC(C1)N2Cc1ccccc1)C1CCCCC1 (stereo not drawn),-3.6,3.0,0.2,-14.2,1.1
O=S(=O)(Nc1ccccc1F)c1ccc(Cl)nc1,3.8,-11.3,/,14.1,5.0
Cn1c(=O)c2cc(NC(=O)Nc3ccccc3)ccc2n1Cc1ccccc1,/,12.1,/,-37.6,/
C#CCOCCOCCOCCNc1nc(N2CCN(C(=O)CCCCCCCCCCNC(=O)[C@H]([C@@H](C)CC)n3cc(CCCCCN)nn3)CC2)nc(N2CCN(C(=O)CCCCCCCCCCNC(=O)[C@@H]([C@H](C)O)n3cc(C)nn3)CC2)n1,-0.1,8.0,/,67.0*,-7.9
COc1ccc(NC(=O)CN2C(=O)NC(C)(c3ccc(C)cc3)C2=O)c([N+](=O)[O-])c1 (stereo not drawn),1.9,1.0,-0.2,-0.3,51.2*
Cc1ccc(NC(=O)C(C)OC(=O)COc2cccc(C(F)(F)F)c2)cc1 (stereo not drawn),2.0,0.3,/,1.3,-4.2
CCOC(=O)c1cnn(-c2ccccc2)c1NC(=O)CN1CCOCC1,-0.7,5.0,-0.2,-6.7,63.3*
CCN(CC)C1CCCCC1NS(=O)(=O)c1ccc(Cl)cc1 (stereo not drawn),0.4,-13.8,0.1,-12.3,52.4*
O=C(/C=C/Nc1ccc(F)cc1Br)c1ccccc1,0.2,-60.3,-2.3,76.5*,48.4*
Cc1cccc(S(=O)(=O)NC(=O)C2(C)CCN2C(=O)c2sccc2C)c1 (stereo not drawn),/,14.6,/,9.0,/
